Here are results for 13 compounds from ChEMBL document CHEMBL1155077, “Kinesin spindle protein (KSP) inhibitors. 9. Discovery of (2S)-4-(2,5-difluorophenyl)-n-[(3R,4S)-3-fluoro-1-methylpiperidin-4-yl]-2-(hydroxymethyl)-N-methyl-2-phenyl-2,5-dihydro-1H-pyrrole-1-carboxamide (MK-0731) for the treatment of taxane-refractory cancer” (J Med Chem, 2008).

In data set [1] the test system is A2780. In words: Induction of mitotic arrest in human A2780 cells […] clr:NU/NU-nuBR mouse assessed as minimum plasma concentration required to induce maximum mitotic arrest after 22 hrs. The data set is classed as functional.
The nature of data set [2]: Inhibition of human KSP.
A short description of data set [3]: Dissociation constant, pKa by Sirius GLpKa titrator. The data set is classed as physicochemical. In outline:
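Potentiometric pKa measured on a Sirius GLpKa titrator; mean of n = 3 determinations unless marked as a single determination.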

Data set [4] relates to A2780. In words: Induction of mitotic arrest in human A2780 cells expressing MDR1 after 16 hrs. The settings on record: A2780, 16 h. Format: functional, cell-based.
Data set [5] in a line: Ratio of IC50 for induction of mitotic arrest in human […] to IC50 for induction of mitotic arrest in […] human KB-V-1 cells. The data set is classed as functional. The method, boiled down:
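Phospho-nucleolin mitotic-arrest assay in parental KB-3-1 and MDR1-overexpressing KB-V-1 cells (>500-fold higher MDR1 mRNA). Cells were treated in triplicate for 16 h across 10 000 to 0.1 nM (11-point, half-log series; 0.1% DMSO final). Total nucleolin was bead-captured from lysates and phospho-nucleolin detected by TG3 antibody plus a ruthenium-labelled secondary. Ratio = IC50 (KB-V-1) / IC50 (KB-3-1).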

Data set [6] is described as follows: Inhibition of human KSP in presence of 30% mouse serum. The method, boiled down: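 KSP ATPase assay as the primary one (0.25 nM KSP motor domain, microtubules, 1 mM ATP, pH 6.8, 3 h at RT, quinaldine red phosphate read-out), run with 30% mouse serum dialysed against reaction buffer (12-14 kDa cutoff). Mean of at least 3 experiments unless noted.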
In data set [7] the test system is Rattus norvegicus. Nature of the data set: AUC in rat at 4 mg/kg, iv. Format: ADME, organism-based, Plasma. The settings on record: in vivo. On the set-up: dose 4 mg/kg, route intravenous.
Data set [8] has as its system Rattus norvegicus. Nature of the data set: AUC in rat at 1 mg/kg, iv. The data set is classed as ADME, organism-based, Plasma. The following applies: in vivo. On the set-up: dose 1 mg/kg, route intravenous.
In data set [9] the test system is Rattus norvegicus. In words: AUC in rat at 12 mg/kg, iv. Format: ADME, organism-based, Plasma. On the set-up: dose 12 mg/kg, route intravenous. The settings on record: in vivo.
In data set [10] the target is Voltage-gated inwardly rectifying potassium channel KCNH2 (Homo sapiens, UniProt Q12809).
Voltage-gated inwardly rectifying potassium channel KCNH2, sequence (Q12809 whole entry): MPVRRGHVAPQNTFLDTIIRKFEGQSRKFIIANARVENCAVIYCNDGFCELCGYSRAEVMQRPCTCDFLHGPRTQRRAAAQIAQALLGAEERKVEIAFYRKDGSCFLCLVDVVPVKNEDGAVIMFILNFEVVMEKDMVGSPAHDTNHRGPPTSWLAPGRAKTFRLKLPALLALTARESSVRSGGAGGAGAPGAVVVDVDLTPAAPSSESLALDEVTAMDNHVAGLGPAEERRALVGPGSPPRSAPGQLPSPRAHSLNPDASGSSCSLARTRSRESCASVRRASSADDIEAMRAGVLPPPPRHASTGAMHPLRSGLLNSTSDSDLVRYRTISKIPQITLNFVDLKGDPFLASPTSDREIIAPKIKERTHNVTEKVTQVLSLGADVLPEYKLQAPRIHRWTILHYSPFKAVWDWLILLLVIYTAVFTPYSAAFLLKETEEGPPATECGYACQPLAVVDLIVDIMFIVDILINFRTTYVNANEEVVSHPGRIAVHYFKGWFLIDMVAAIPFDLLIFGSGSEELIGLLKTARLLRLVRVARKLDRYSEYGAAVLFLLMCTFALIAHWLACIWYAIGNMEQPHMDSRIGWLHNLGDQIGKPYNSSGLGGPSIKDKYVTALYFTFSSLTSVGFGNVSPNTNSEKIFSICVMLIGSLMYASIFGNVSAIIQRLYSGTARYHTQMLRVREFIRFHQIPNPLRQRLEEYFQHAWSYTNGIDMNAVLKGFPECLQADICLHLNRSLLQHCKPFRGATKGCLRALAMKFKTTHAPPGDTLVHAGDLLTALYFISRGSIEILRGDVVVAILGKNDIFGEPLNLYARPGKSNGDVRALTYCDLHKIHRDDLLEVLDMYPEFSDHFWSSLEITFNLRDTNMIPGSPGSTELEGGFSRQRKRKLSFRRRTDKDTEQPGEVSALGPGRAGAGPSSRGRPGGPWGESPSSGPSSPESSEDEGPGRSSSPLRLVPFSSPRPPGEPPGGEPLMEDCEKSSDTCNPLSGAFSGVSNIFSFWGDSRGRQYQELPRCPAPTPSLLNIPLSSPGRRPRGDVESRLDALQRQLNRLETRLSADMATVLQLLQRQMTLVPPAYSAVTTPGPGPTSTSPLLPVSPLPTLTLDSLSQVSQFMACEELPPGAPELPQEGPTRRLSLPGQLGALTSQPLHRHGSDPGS

For the compound `CN1CCC(N(C)C(=O)N2CC(c3cc(F)ccc3F)=C[C@H]2c2ccccc2)CC1`, in the data set on A2780 [1], the EC90 was 400 nM. Further, the IC50 in data set [2] was determined as 4 nM.

Turning to `CN(C(=O)N1CC(c2cc(F)ccc2F)=C[C@@]1(CO)c1ccccc1)C1CCN(CC(F)F)CC1`, the pKa in data set [3] is 4.9. The same compound showed a concentration for half-maximal inhibition (IC50) in [2] of 34.1 nM.

In the data set with A2780 [4], `CN1CC[C@@H](N(C)C(=O)N2CC(c3cc(F)ccc3F)=C[C@@]2(CO)c2ccccc2)[C@H](F)C1` showed an EC50 of 37.6 nM. The Ratio in data set [5] was found to be 2.9. This compound returned a half-maximal inhibitory concentration (IC50) in data set [2] of 11.9 nM.

In data set [3], `CN(C(=O)N1CC(c2cc(F)ccc2F)=C[C@@]1(CO)c1ccccc1)C1CCN(C2CC2)CC1` registered a pKa of 7.5. In [2], this compound yielded an IC50 of 5.9 nM.

Take `CN1CCC(N(C)C(=O)N2CC(c3cc(F)ccc3F)=C[C@@]2(CO)c2ccccc2)CC1`: in the data set on A2780 [4], the EC50 amounted to 5.6 nM. Besides, in the data set with A2780 [1], the EC90 was found to be 125 nM. In data set [3], this compound had a pKa of 8.8. The IC50 in [2] amounted to 6.2 nM; in data set [6] it was 29.1 nM.

Consider `CN1CC[C@@H](N(C)C(=O)N2CC(c3cc(F)ccc3F)=C[C@@]2(CO)c2ccccc2)[C@@H](F)C1`, for which, in the data set on A2780 [4], the EC50 stood at 13.8 nM. Also, the Ratio in data set [5] is 4.8. The same compound had an IC50 in [2] of 13.3 nM.

For `CC(=O)O[C@H]1C(=O)[C@@]2(C)[C@H]([C@H](OC(=O)c3ccccc3)[C@]3(O)C[C@H](OC(=O)[C@H](O)[C@@H](NC(=O)c4ccccc4)c4ccccc4)C(C)=C1C3(C)C)[C@]1(OC(C)=O)CO[C@@H]1C[C@@H]2O` [PACLITAXEL], in the data set with A2780 [4], the EC50 is greater than 10000 nM. In data set [2], this compound had a 50% inhibitory concentration (IC50) of 0.5 nM.

In the data set with A2780 [4], `CN(C(=O)N1CC(c2cc(F)ccc2F)=C[C@@]1(CO)c1ccccc1)C1CCN(CCF)CC1` displayed an EC50 of 4.8 nM. Moreover, the values for the AUC with Rattus norvegicus [7], with Rattus norvegicus [8] and in the data set with Rattus norvegicus [9] were 2.5 µM·h, 0.5 µM·h and 9.5 µM·h, respectively. Besides, in the data set with A2780 [1], the 90% effect concentration (EC90) is 100 nM. The compound also had a pKa in data set [3] of 7.6. Further, the IC50 in data set [2] was determined as 5 nM; in data set [6] it was 38.8 nM.

The compound `CN(C)C(=O)N1CC(c2cc(F)ccc2F)=C[C@@]1(CO)c1ccccc1` yielded an IC50 in data set [2] of 78 nM.

`CN(C)C(=O)N1CC(c2cc(F)ccc2F)=C[C@@]1(CC[C@@H](N)C(F)F)c1ccccc1` registered an EC50 in the data set on A2780 [4] of 22.5 nM. The EC90 with A2780 [1] is 1425 nM. The IC50 in data set [10] turned out to be 15900 nM; in data set [2], 5 nM; in [6], 84.2 nM.

Take `CN(C(=O)N1CC(c2cc(F)ccc2F)=C[C@@]1(CO)c1ccccc1)C1CCN(CC2CC2)CC1`: the pKa in data set [3] turned out to be 9.1. This compound also displayed an IC50 in [2] of 5.1 nM.

`CN1CC[C@H](N(C)C(=O)N2CC(c3cc(F)ccc3F)=C[C@@]2(CO)c2ccccc2)[C@@H](F)C1` yielded an EC50 in the data set on A2780 [4] of 16.5 nM. Besides, the Ratio in data set [5] is recorded as 2.4. The IC50 is 36900 nM in data set [10] and 11.5 nM in [2]. This compound displayed a pKa in [3] of 6.6.

With `CN(C(=O)N1CC(c2cc(F)ccc2F)=C[C@@]1(CO)c1ccccc1)C1CCNCC1`, the pKa in data set [3] worked out at 9.8. The compound also showed an IC50 in data set [2] of 7.4 nM.

What is called EC90 is the point of the concentration-response curve where the effect stands at 90%. In general, IC50 refers to the concentration at which inhibition is half-maximal. As a reminder, the pKa is the pH at which an ionisable group is half protonated. High values mean a group that holds its proton tightly, low ones a group that gives up its proton readily. One may read the EC50 as the concentration giving half of the maximal effect. Read a low EC50 as a more potent agent. As a reminder, the AUC is concentration integrated over time. Lower therefore signals less exposure.
